# Source: ChEMBL document CHEMBL1944617, “Near infrared active heptacyanine dyes with unique cancer-imaging and cytotoxic properties” (Bioorg Med Chem Lett, 2012)
# pIC50: −log10 of the molar value. The source made the active and inactive calls. The rule behind the calls is not given here.
# Columns and labels:
# [1] = system: HeLa; assay: Cytotoxicity against human HeLa cells after 48 hrs by MTT assay; assay type: functional, cell-based
# Outline: (§1)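 HeLa and HDF in DMEM, PC-3 in RPMI, each with 10% FBS and 1% pen/strep. Seeded at 5 × 10³ cells/well, then given dye in DMSO (final DMSO 0.1%) at 0, 0.75, 1, 2, 5, 10, 15, 20 µM for 48 h. Washed twice with PBS, MTT added, 4 h at 37 °C in the dark. Formazan dissolved in DMSO, A570 read. IC50 taken from the survival-versus-concentration curve.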
# [2] = Cellular uptake in human PC3 cell cytoplasm at 20 uM after 8 hrs by fluorescence confocal microscopic analysis; assay type: ADME, cell-based; conditions: pc-3, 8 h
# Outline: (§2)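 PC-3 (RPMI) or primary human dermal fibroblasts (DMEM), 10% FBS, 1% pen/strep, grown on glass coverslips and exposed to dye at 20 µM for 8 h. Fixed in cold (−20 °C) methanol 10 min, blocked in 2% BSA/PBS at 37 °C 1 h, actin stained with fluorescent phalloidin 1 h RT, mounted with DAPI antifade. NIR dye imaged with ICG filter set and 780 nm LED.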
# [3] = Cytotoxicity against human HDF cells after 48 hrs by MTT assay; assay type: cell-based; conditions: for pIC50: Homo sapiens, HDF; for Activity: human, hdf; outline: as §1
# [4] = Cytotoxicity against human HDF cells assessed as cell viability at 5 to 20 uM after 24 hrs by trypan blue exclusion assay; assay type: cell-based; conditions: for Activity: hdf, 24 h, 20 µM
# Outline: (§3)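 Primary human dermal fibroblasts in DMEM with 10% FBS and 1% pen/strep, dosed at 5, 10 or 20 µM for 24 h. Cells pelleted and washed with PBS, then mixed 1:1 with 0.4% trypan blue in PBS pH 7.4, 5 min RT. Blue cells scored non-viable by microscope counting. Mean ± SD of three independent experiments.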
# [5] = system: PC-3; assay: Cytotoxicity against human PC3 cells assessed as cell death at 5 to 20 uM after 24 hrs by trypan blue exclusion assay; assay type: functional
# Outline: (§4)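 Cells treated 24 h with dye at 5, 10 or 20 µM (PC-3 in RPMI; HeLa and HDF in DMEM; 10% FBS, 1% penicillin/streptomycin). Cells pelleted, PBS-washed, mixed 1:1 with 0.4% trypan blue in PBS pH 7.4, 5 min room temperature. Blue cells scored non-viable by microscope counting. Mean and SD of three independent experiments.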
# [6] = Cellular uptake in human HDF cell cytoplasm at 20 uM after 8 hrs by fluorescence confocal microscopic analysis; assay type: ADME, cell-based; outline: as §2
# [7] = system: PC-3; assay: Cytotoxicity against human PC3 cells after 48 hrs by MTT assay; assay type: functional, cell-based; conditions: for pIC50: PC-3, 48 h; outline: as §1
# [8] = system: HeLa; assay: Cytotoxicity against human HeLa cells assessed as cell death at 5 to 20 uM after 24 hrs by trypan blue exclusion assay; assay type: functional; outline: as §4
# [9] = Cytotoxicity against human HDF cells assessed as cell survival at 5 to 10 uM after 24 hrs by trypan blue exclusion assay; assay type: cell-based; conditions: read-out: Survival; outline: as §4
# [10] = system: HeLa; assay: Cytotoxicity against human HeLa cells assessed as cell survival at 5 to 10 uM after 24 hrs by trypan blue exclusion assay; assay type: functional; outline: as §4
# [11] = system: PC-3; assay: Cytotoxicity against human PC3 cells assessed as cell survival at 5 to 10 uM after 24 hrs by trypan blue exclusion assay; assay type: functional; outline: as §4
# [12] = Cytotoxicity against human HDF cells assessed as cell death at 20 uM after 24 hrs by trypan blue exclusion assay; assay type: cell-based; outline: as §3
# [13] = Cytotoxicity against human HDF cells assessed as cell death at 5 to 10 uM after 24 hrs by trypan blue exclusion assay; assay type: cell-based; outline: as §3
Structure (SMILES),pIC50 [1],Drug uptake [2],pIC50 [3],"viability at 24 h, up to 20 µM ([4]; HDF cells, read-out: Activity) [%]",Activity [5],Drug uptake [6],pIC50 [7],Activity [8],"viability at 24 h, up to 10 µM [9] [%]",Survival [10] [%],Survival [11] [%],Activity [12] [%],Activity [13] [%],Activity [1],Activity [3],Activity [4],Activity [7]
COC(=O)CCCCCN1/C(=C/C=C2\CCCC(/C=C/C3=[N+](CCCCCC(=O)OC)c4ccccc4C3(C)C)=C2Cl)C(C)(C)c2ccccc21.[Br-],6.10,Active,5.00,100,>90%,Not Active,5.52,>90%,–,–,–,–,–,–,–,–,–
COC(=O)CCCCCN1/C(=C/C=C2\CCCC(/C=C/C3=[N+](CCCCCC(=O)O)c4ccccc4C3(C)C)=C2Cl)C(C)(C)c2ccccc21.[Br-],6.00,Active,5.30,–,Active,Not Active,5.70,Active,85,20,20,80,10,–,–,–,–
CC1(C)C(/C=C/C2=C(Cl)C(=C/C=C3/N(CCCCCC(=O)O)c4ccccc4C3(C)C)/CCC2)=[N+](CCCCCC(=O)O)c2ccccc21.[Br-],–,Not Active,–,–,inactive,Not Active,–,inactive,–,–,–,–,–,inactive,Non-toxic,Non-toxic,inactive
CC1(C)C(/C=C/C2=C(Cl)C(=C/C=C3/N(CCCCS(=O)(=O)O)c4ccccc4C3(C)C)/CCC2)=[N+](CCCCS(=O)(=O)[O-])c2ccccc21,–,–,–,–,inactive,–,–,inactive,–,–,–,–,–,inactive,–,–,inactive
CC1(C)C(/C=C/C2=C(Cl)C(=C/C=C3\N(CCCCS(=O)(=O)[O-])c4ccccc4C3(C)C)/CCC2)=[N+](CCCCS(=O)(=O)[O-])c2ccccc21.[Na+],–,Not Active,–,–,–,Not Active,–,–,–,–,–,–,–,–,Non-toxic,Non-toxic,–
